Laboratory results published in ChEMBL document CHEMBL4334473, “Structure-Based Molecular Networking for the Target Discovery of Oxahomoaporphine and 8-Oxohomoaporphine Alkaloids from Duguetia surinamensis” (J Nat Prod, 2019).

Experiments:
HCT-116 = assay: Cytotoxicity against human HCT116 cells assessed as cell growth inhibition after 72 hrs by alamar blue assay; format: functional, cell-based; conditions: HCT-116, 72 h
How it was run: (§1)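 Tumour lines and MRC-5 fibroblasts obtained from ATCC, cultured per ATCC guidelines and confirmed mycoplasma-free by staining. Viability read by Alamar blue after 72 h exposure. IC50 in μM with 95% confidence interval by nonlinear regression, from at least three independent experiments run in duplicate. Doxorubicin served as positive control.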

HL-60 = assay: Cytotoxicity against human HL60 cells assessed as cell growth inhibition after 72 hrs by alamar blue assay; format: functional, cell-based; conditions: HL-60, 72 h; how it was run: as §1
MCF7 = assay: Cytotoxicity against human MCF7 cells assessed as cell growth inhibition after 72 hrs by alamar blue assay; format: functional, cell-based; conditions: MCF7, 72 h; how it was run: as §1
MRC5 = assay: Cytotoxicity against human MRC5 cells assessed as cell growth inhibition after 72 hrs by alamar blue assay; format: cell-based; conditions: MRC5, 72 h; how it was run: as §1
HepG2 = assay: Cytotoxicity against human HepG2 cells assessed as cell growth inhibition after 72 hrs by alamar blue assay; format: functional, cell-based; conditions: HepG2, 72 h; how it was run: as §1
MDA-MB-435 = assay: Cytotoxicity against human MDA-MB-435 cells assessed as inhibition of cell viability after 69 hrs by MTT assay; format: functional, cell-based; conditions: MDA-MB-435, 69 h
SF-295 = assay: Cytotoxicity against human SF295 cells assessed as inhibition of cell viability after 69 hrs by MTT assay; format: functional, cell-based; conditions: SF-295, 69 h
HCT-8 = assay: Cytotoxicity against human HCT8 cells assessed as inhibition of cell viability after 69 hrs by MTT assay; format: functional, cell-based; conditions: HCT-8, 69 h

Row | SMILES | IC50 (HCT-116) [µM] | IC50 (HL-60) [µM] | IC50 (MCF7) [µM] | IC50 (MRC5) [µM] | IC50 (HepG2) [µM] | IC50 (MDA-MB-435) [µM] | IC50 (SF-295) [µM] | IC50 (HCT-8) [µM]
1 | COc1cc2c(=O)cc3c4c(cc5c(c4c2cc1OC)OCO5)CCN3C | > 10 | > 10 | > 10 | > 10 | > 10 |  |  | 
2 | COC1=C[C@@]23CCN(C)[C@@H](Cc4cc(O)c(OC)cc42)C3=CC1=O | > 10 | > 10 | > 10 | > 10 | > 10 |  |  | 
3 | COc1ccc2c(c1)c(=O)cc1c3c(cc4c(c32)OCO4)CCN1C | > 10 | > 10 | > 10 | > 10 | > 10 |  |  | 
4 | COc1cc2c(cc1OC)[C@H](O)[C@@H]1c3c(cc4c(c3-2)OCO4)CCN1C | > 10 | 4.8 | > 10 | > 10 | 5 | 12.4 | 1.4 | 1.4
5 | COc1ccc(OC)c(OC)c1 [1,2,4-TRIMETHOXYBENZENE] | > 10 | > 10 | > 10 | > 10 | > 10 |  |  | 
6 | COc1cc2c(cc1OC)-c1c3c(cc4c1[C@H](C2)N(C)CC4)OCO3 [DICENTRINE] | 8.8 | 3.7 | > 10 | > 10 | > 10 |  |  | 
7 | COc1cc2c(cc1OC)-c1c3c(cc4ccnc(c14)C2=O)OCO3 [DICENTRINONE] | > 10 | > 10 | > 10 | > 10 | > 10 |  |  | 
8 | COc1cccc2c1C(=O)c1c(O)c3c(c(O)c1C2=O)C[C@@](O)(C(=O)CO)C[C@@H]3O[C@H]1C[C@H](N)[C@H](O)[C@H](C)O1 [DOXORUBICIN] | 0.3 | 0.04 |  | 2.4 | 0.04 |  |  | 
9 | COc1cc2c(cc1OC)[C@@H](O)[C@@H]1NCCc3cc4c(c-2c31)OCO4 | 4 | 2 | 10 | > 10 | 9.1 |  |  | 
10 | COc1cc2c(cc1OC)[C@H](O)[C@@H]1c3c(cc4c(c3-2)OCO4)CC[N+]1(C)[O-] (stereo not given in full) | 9.2 | 9.6 | > 10 | > 10 | > 10 | 7.3 | 1.6 | 1.9
